High-throughput results as filed in PubChem BioAssay.
MrgX1 PAM: allosterically activates human MrgX1 receptor signaling. AID 588675. Q96LB2. MrgX1-HEK293, Fluo-4 calcium flux, FDSS; active compounds read high. B-score at 10 µM. hit rate 0.63% among 310,000;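 active = plate-corrected calcium response at least 3 library SD above typical, normal starting fluorescence, not activating the receptor alone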;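 note: compound read alongside a low EC10 to EC30 dose of BAM8-22 agonist; peak minus trough fluorescence over baseline measured at the second addition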
RGS4 block: inhibitors of human RGS4. P49798. HEK293 M3R/RGS4 inducible, Fluo-4 calcium flux; active compounds read high; triggered by carbachol at its EC20. B-score at 10 µM. hit rate 0.45% among 310,000;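 active = B-score, a plate-corrected calcium signal, over three deviations above library mean, with baseline fluorescence within five deviations of library mean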;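 note: RGS4 expression induced by doxycycline in cells with stable M3 receptor; B-score is computed from the integrated fluorescence ratio over baseline after carbachol; higher B-score means a larger calcium signal and so more RGS4 inhibition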
Target sequence (P49798 whole entry, looked up): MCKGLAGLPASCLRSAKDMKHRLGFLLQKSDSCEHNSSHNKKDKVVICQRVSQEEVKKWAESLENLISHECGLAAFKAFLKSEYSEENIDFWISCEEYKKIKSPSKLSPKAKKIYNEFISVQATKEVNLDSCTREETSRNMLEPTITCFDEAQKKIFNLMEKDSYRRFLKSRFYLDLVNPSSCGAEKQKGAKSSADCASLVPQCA
RGS4 act: potentiators or activators of RGS4; hit rate 0.92% among 310,000; HEK293 M3R/inducible RGS4, carbachol calcium flux Fluo4; active compounds read low; B-score at 10 µM;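 active = B-score of the integrated calcium signal more than 4 SD below the library mean, with starting fluorescence not abnormally high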;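 note: negative B-score means reduced calcium response which marks RGS4 activation or potentiation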
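System – HEK293 FlpIn-TREx cells, stable M3R, doxycycline-inducible RGS4 · Reagent – ECmax carbachol challenge · Times – compound preincubation 20 min at room temperature before agonist · Technique – Fluo4 fluorescence kinetic imaging of calcium · Measure – B score of integrated Fluo4 ratio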
MrgX1 ag: human MrgX1 receptor agonism, primary screen; hit rate 0.44% among 310,000; AID 588627; MrgX1-HEK293 cells, Fluo-4 calcium fluorescence, agonist mode; active compounds read high; B-score at 10 µM; Q96LB2;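 active = calcium response B-score plate-corrected fluorescence ratio at least 3 library SD, with starting fluorescence B-score inside 5 SD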
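Material: MrgX1-expressing HEK293 cells; input: 15,000 cells per well; doses: test compound given as first of three sequential additions; schedule: overnight plating before 1 h dye loading; technique: Fluo-4 NW calcium-flux fluorescence, kinetic read; evaluation: baseline-normalised fluorescence change ratio, B-scored; control set: plate-wise positive and negative controls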
MrgX1 antag: blocks BAM8-22 activation of human MrgX1 receptor; Q96LB2; MRGX1-HEK293 calcium flux, Fluo-4, BAM8-22 antagonism; active compounds read low; B-score at 10 µM; hit rate 1.3% among 310,000; AID 588676;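 active = calcium-response B-score plate-corrected more than 3 library SD below zero, starting fluorescence within 5 deviations, no agonist response on first addition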;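 note: peak minus trough fluorescence over baseline after final BAM8-22 challenge near maximal dose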
An asterisk follows results filed as active; i = inactive; / = no result given. Rows were chosen to be rich in hits. Some 3.5% of all compounds tested hit in one or more screens of this group.

SMILES	MrgX1 PAM	RGS4 block	RGS4 act	MrgX1 ag	MrgX1 antag
CN(CCc1ccccn1)C(=O)CC1C(=O)NCCN1Cc1cccc(F)c1 (configuration not stated)	i	i	i	i	i
CC1(C)CCCN(C(=O)c2ccc3c(c2NCCO)C(=O)c2ccccc2C3=O)C1	15*	i	i	i	i
O=C(CN1C(=O)NC2(CCCC2)C1=O)N1CCN(S(=O)(=O)c2ccccc2F)CC1	i	i	i	i	i
O=C(Nc1ccc(C(=O)N2CCCC2)cc1)c1ccccc1Br	i	i	i	i	i
CCCc1c2ccccc2nc2ccccc12	i	i	i	i	i
COc1ccc(/C=C2\C(=O)ON=C2c2cccc([N+](=O)[O-])c2)cc1	i	6.8*	i	i	i
c1ccc(-c2nc3cccnc3nc2-c2ccccc2)cc1	i	i	i	i	i
CCCOc1ccc(C(=O)NNC(=S)NC(=O)c2ccccc2[N+](=O)[O-])cc1	8.4*	i	i	i	i
COc1ccc2nc(C)cc(Nc3ccc(C)cc3)c2c1	i	i	i	i	i
Cc1cc(OCC(=O)NNC(=S)NC(=O)c2cccs2)ccc1Cl	8.4*	i	-7.8*	i	i
Cc1cc(C)c2nc(C)cc(N/N=C/c3ccc(O)cc3)c2c1	i	i	-7.4*	i	i
O=C(O)c1ccc(CNCc2ccc(Cl)cc2)cc1	i	i	i	i	i
CSc1ccc(/C=C2\C(=N)N3N=C(CC(=O)N4CCCCC4)SC3=NC2=O)cc1	i	i	i	38*	i
Cc1cc(C)n2nc(C(=O)OCC(=O)c3c[nH]c4ccccc34)nc2n1	i	i	i	i	-5.5*
CCCN1C(=O)/C(=C/c2c(NCCCOC(C)C)nc3c(C)cccn3c2=O)SC1=S	i	i	i	i	-10*
O=S(=O)(Nc1ccc2c(c1)OCCO2)c1cccs1	i	i	i	i	-4.6*
CCOc1ccccc1C(=O)n1nc(C)cc1C	i	i	i	i	i
Cc1ccc(/C(N)=N/OC(=O)CN(C)S(=O)(=O)c2ccc(C)cc2)cc1	i	i	i	i	i
Nc1cc2c3c(cccc3c1)C(=O)N(CCN1CCCC1)C2=O	i	i	i	i	-4.7*
COc1ccc2c(c1OC)C(=O)OC2Nc1nc(-c2cc3cc(Br)ccc3oc2=O)cs1 (configuration not stated)	i	i	i	i	i
C/C(=N/N=C(/N)SCc1ccccc1)C(C)(C)C	9.9*	i	i	i	i
O=C(CC1C(=O)NCCN1Cc1cccc(C(F)(F)F)c1)NC1CCOCC1 (configuration not stated)	i	i	i	i	i
COc1cc(/C=N/n2cnnc2)ccc1OS(=O)(=O)c1ccccc1[N+](=O)[O-]	i	i	i	i	-6.6*
CN(C)CCCNC(=O)N1c2ccccc2C=Cc2ccccc21	i	i	-7.2*	i	i
COCCn1c(SCC(=O)N(C(C)C)C(C)C)nnc1-c1cc2ccccc2cc1O	6.6*	i	i	i	i
SMILES	MrgX1 PAM	RGS4 block	RGS4 act	MrgX1 ag	MrgX1 antag
Cc1onc(-c2c(Cl)cccc2Cl)c1C(=O)N1CCN(c2ccc(F)cc2)CC1	i	i	i	i	i
Cc1[nH]c2ccc(Br)cc2c(=O)c1CN1CCCCCC1	i	i	i	i	i
COc1ccc2[nH]c3c(NCCCOC(C)C)ncnc3c2c1	i	i	-7.4*	i	i
CCC1Oc2ccc(C)cc2N(CC(=O)N(Cc2ccc3c(c2)OCO3)CC2CCCO2)C1=O (configuration not stated)	i	i	i	i	i
O=C(c1ccc(CS(=O)Cc2ccc(Cl)cc2)o1)N1CCN(c2ccccc2F)CC1 (configuration not stated)	i	i	i	i	i
CCc1noc(C)c1C(=O)N1CCCC(CCC(=O)NCc2cccc(OC)c2)C1 (configuration not stated)	i	i	i	i	-6.5*
